A selection: hits, their analogues and other compounds. The true share with any hit is near 9.3%.
tolC growth inh: E. coli tolC mutant growth inhibition | 2.2% of 65,000 active | growth inhibition, % at 10 µM (by protocol) | E. coli BW25113 tolC mutant growth, OD615;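 active = growth inhibition at or above a cutoff equal to the mean over every tested compound plus 3 SD, cut at about 60% in these data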;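 also: growth measured after 20 h incubation at 37 °C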
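Test system: tolC-deleted E. coli BW25113; medium: LB with kanamycin 50 µg/mL; compound: single-point testing at 10 µM; incubation: 20 h compound exposure of bacteria at 37 °C; signal: OD at 615 nm; evaluation: growth inhibition in percent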
PostGolgi ctrl: inhibits growth of the yeast control strain. efflux-deficient yeast background strain, growth absorbance A615, 16 h. inhibition, % at 10 µM. 5% of 98,000 active. AID 738
PostGolgi yeast: growth inhibition of a yeast mutant, post-Golgi transport screen; post-Golgi transport phenotypic cell assay; inhibition, % at 10 µM; 0.9% of 98,000 active;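 also: yeast cells grown in 1536-well plates; yeast grown about 18 h at 30C before absorbance read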
D1 mod: allosteric modulators of human D1 dopamine receptor; P21728; HEK293 D1, CRE-luciferase, dopamine EC30 potentiation; actives deviate in either direction; B-score at 10 µM; 5.9% of 58,000 active;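 active = luminescence count or its row- and column-corrected plate score outside the 99.7% band of the plate's sample wells, on either side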
Target sequence (P21728 whole entry, looked up): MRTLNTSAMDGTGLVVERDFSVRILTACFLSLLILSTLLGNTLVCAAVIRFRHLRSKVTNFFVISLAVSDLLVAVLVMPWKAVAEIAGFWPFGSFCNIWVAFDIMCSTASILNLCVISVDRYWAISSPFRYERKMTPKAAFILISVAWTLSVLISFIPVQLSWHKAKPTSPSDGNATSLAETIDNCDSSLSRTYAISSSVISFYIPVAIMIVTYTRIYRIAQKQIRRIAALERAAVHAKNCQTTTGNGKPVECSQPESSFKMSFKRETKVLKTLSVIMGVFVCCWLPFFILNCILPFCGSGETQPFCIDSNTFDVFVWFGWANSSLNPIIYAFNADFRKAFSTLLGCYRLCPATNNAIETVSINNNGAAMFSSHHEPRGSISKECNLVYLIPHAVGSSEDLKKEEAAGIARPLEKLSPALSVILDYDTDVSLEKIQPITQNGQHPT
DAT uptake mod: changed human dopamine transporter uptake under cocaine IC80 | Q01959 | LLC-PK1 hDAT cells, [14C]-dopamine uptake with cocaine IC80; actives deviate in either direction | B-score at 10 µM | 1.3% of 110,000 active | AID 449768;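 active = Z score or B-score, a plate-position-corrected score, falls beyond the plate's 99.7% confidence bounds, in either direction; inactive = both scores lie inside the 99.7% bounds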;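 also: scored against the spread of the other compound wells on the same plate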
Ecoli WT expand: blocks growth of wild type E. coli BW25113; growth inhibition, % at 100 µM; 0.15% of 98,000 active; OD600 absorbance;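 active = growth inhibition above about 50% at one test dose, limit read from the data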;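 also: growth measured after 20 h incubation at 37 °C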
An asterisk follows results filed as active; nt = no result shown. Rule as the data show it, unless noted: active = inhibition above about 30%; inactive = the rest.

SMILES | tolC growth inh | PostGolgi ctrl | PostGolgi yeast | D1 mod | DAT uptake mod | Ecoli WT expand
O=C(OC1CCCCC1)c1ccc(NC(=O)c2ccco2)cc1 | 96.2* | 29.3 | -6.3 | -1.01 | 1.11 | -10.0
CCn1ncc(C2=NOC(C(=O)Nc3cccc(C(C)=O)c3)C2)c1C (configuration not stated) | 0.2 | -0.3 | 19.7 | -0.0843 | -0.309 | 3.0
Cc1noc(NS(=O)(=O)c2ccc(NC(=O)CSc3nc4ccccc4[nH]3)cc2)c1C | 10.8 | 37.0* | -2.1 | -0.000388 | 1.09 | 7.0
CCCC1=C(C(=O)OCC)C(c2ccncc2)n2ncnc2N1 (configuration not stated) | nt | 3.3 | -4.2 | nt | -0.126 | 5.0
O=C(COc1ccc2ccccc2c1)NCCNC(=O)COc1ccc2ccccc2c1 | nt | 22.2 | -2.1 | nt | 0.0358 | -3.0
O=C(c1ccccc1CCc1ccccc1)N1CCN(c2ccccn2)CC1 | 79.4* | 20.1 | 0.6 | -0.404 | -0.198 | -3.0
O=C(c1cc2nc(-c3ccco3)cc(C(F)(F)F)n2n1)N1CCN(c2ccc(F)cc2)CC1 | 65.1* | 16.6 | 3.2 | 0.441 | 0.29 | -10.0
O=S(=O)(Nc1ccc(N2CCCCC2)cc1)c1cccc2cccnc12 | 5.3 | 37.7* | 1.4 | 0.183 | -0.0921 | -8.0
Nc1nc(CSc2n[nH]c(-c3ccccc3)n2)nc(Nc2ccccc2)n1 | 33.9 | 6.1 | 1.6 | 2.73 | 1.49 | -5.0
CCN(CC)S(=O)(=O)c1cccc2cc(C(=O)O)c(O)cc12 | nt | 6.3 | 22.2 | 0.00927 | -1.04 | 3.0
CCCc1cc2c(cc1NC(=O)c1ccc(C)cc1)OCO2 | nt | 13.7 | 4.3 | nt | 0.879 | -4.0
CC1CCCN(c2ncnc3c2cnn3-c2ccccc2)C1 (configuration not stated) | 58.6 | nt | nt | -7.59* | 1.31 | nt
O=C1CCCc2ccccc2N1Cc1ccccc1Cl | nt | 34.4* | 9.2 | nt | -0.408 | 6.0
CCCCCn1c(N2CCOCC2)nc2c1c(=O)n(CC(N)=O)c(=O)n2C | 3.8 | 4.7 | 4.7 | 0.0289 | -1.9 | 1.0
O=C(O)C(=O)Cc1c[nH]c2ccccc12 | nt | nt | nt | nt | 0.826 | nt
COc1ccc(CN2CC[C@H]3C=CC[C@@H](C(=O)NCCc4ccccc4)[C@H]3C2=O)cc1OC | nt | nt | nt | nt | 1.12 | nt
COc1cccc2c1nc(C)c1cc(C)oc12 | 9.7 | 31.1* | 10.6 | -0.789 | 0.108 | 4.0
O=C1CC(c2cccs2)Cc2nc(NCC3CCCO3)ncc21 (configuration not stated) | -17.8 | -0.6 | 1.0 | 2.99 | 1.17 | -1.0
COc1ccc2c(c1)c1ncn(CCCN3CCOCC3)c(=O)c1n2C | nt | 4.1 | 3.7 | nt | 0.653 | -3.0
Cc1ccc2cc(CN(CCCN3CCOCC3)C(c3nnnn3Cc3ccco3)C(C)C)c(=O)[nH]c2c1C (configuration not stated) | nt | nt | nt | nt | 3.67* | nt
CN1C(C(=O)NCc2ccccc2)CC2Cn3c(nc4cc5ccccc5cc43)C21 (configuration not stated) | nt | nt | nt | nt | 0.328 | nt
CN(C)c1ccc(/C=N/N2C(=S)SC(C)(C)C2N(O)C(=O)Nc2ccc([N+](=O)[O-])cc2)cc1 (configuration not stated) | nt | -0.6 | -1.0 | nt | -1.23 | -6.0
C=CCN1C(=Nc2cccnc2)SCC1(O)c1ccc(C)cc1 (configuration not stated) | 37.1 | 42.9* | 6.0 | -0.193 | -1.17 | 3.0
COc1cccc(C(c2sc3nc(C)nn3c2O)N2CCN(c3ccccc3F)CC2)c1 (configuration not stated) | 15.1 | 4.8 | 0.7 | -0.62 | 2.71* | 8.0
COc1ccccc1Cn1c(=O)c2ccccc2n2c(SCC(=O)N3CCCCC3)nnc12 | -0.7 | nt | nt | nt | nt | nt
SMILES | tolC growth inh | PostGolgi ctrl | PostGolgi yeast | D1 mod | DAT uptake mod | Ecoli WT expand
COc1ccc(Oc2ncnc3c2oc2ccc(Br)cc23)cc1 | -17.9 | nt | nt | 0.765 | -7.44* | nt
CCN(CC)S(=O)(=O)c1cccc2nsnc12 | 5.0 | 48.8* | 0.8 | -0.764 | -0.0356 | 7.0
COc1ccc(S(=O)(=O)N2CCN(C3CCN(Cc4ccccc4)CC3)CC2)cc1 | -7.8 | 0.6 | -6.6 | 0.00167 | -1.76* | 7.0
CSc1ccccc1NC(=O)Nc1ccc(F)c(Cl)c1 | nt | 13.1 | 0.9 | nt | 0.552 | -3.0
Cc1cccc(NC(=O)c2nc[nH]c2C(=O)N[C@@H](Cc2ccccc2)C(=O)OCc2ccccc2)c1 | nt | nt | nt | nt | 0.656 | nt
N#Cc1ccc(C(=O)NCC(c2ccco2)N2CCCCC2)cc1 (configuration not stated) | nt | -3.4 | 3.9 | nt | 2.05* | -5.0
CCC(CO)Nc1ncnc2c1cnn2-c1ccc(Cl)cc1 (configuration not stated) | 11.2 | 17.4 | 21.5 | -5.72* | 0.768 | 6.0
CCOC(=O)N1CCC(N2Cc3cccc(C(=O)Nc4ccc(OC)c(OC)c4)c3C2=O)CC1 | -2.4 | 37.0* | 1.9 | -2.16* | -0.178 | -10.0
Cn1c2c(c(=O)n(C)c1=O)C(CC(=O)Nc1ccccc1)C(=O)N2 (configuration not stated) | -4.8 | 8.1 | 2.8 | 0.0522 | -7.95* | -8.0
